The results in this text go back to ChEMBL document CHEMBL4513216, “Probing the Open Global Health Chemical Diversity Library for Multistage-Active Starting Points for Next-Generation Antimalarials” (ACS Infect Dis, 2020).

Each structure is given as a SMILES string.

This data set in a line: Toxicity liver stage against HepG2, at 10uM. It is filed as cell-based. Also on record: test concentration 10 uM, cell line HepG2-A16-CD81EGFP. Conditions: human, HepG2-A16-CD81EGFP cells; read-out: INHIBITION
In short, it runs like this:
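Uninfected HepG2-A16-CD81EGFP cells, 3 × 10^3 per well, 1536-well, plated on prespotted compound at 10 μM final, parasite-free screening media added to match infected plates; puromycin 10 μM positive, DMSO 0.5% negative; run in parallel with 48 h PbLuc assay at 37 °C, 5% CO2; viability by CellTiter-Glo luminescence, normalized to controls.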
Consider `CC[C@H]1CN(C(=O)C2CC2)CC[C@H]1CC(=O)NCCN1CCOCC1`, for which the cytotoxicity at 10 µM is -7.3%.

On to `Cc1ccc(Oc2ncccc2C(=O)N(C)CC2OCCO2)c(C)c1`, for which the cytotoxicity at 10 µM is 3.54%.

As to `COc1ccc(C(=O)Nc2ccccc2C(C)C)c(OC)n1`, the cytotoxicity at 10 µM is 3.66%.

On to `CC[S+](CC)[c-]1c(=O)[nH]c(=O)n(CCc2ccc(F)cc2)c1=O`, for which the cytotoxicity at 10 µM was determined as 4.12%.

Turning to `COc1ccc(CC(C)(O)CNC(=O)c2cccs2)cc1` (centres undefined), the cytotoxicity at 10 µM was -4.69%.

With `O=C(NCC(F)(F)F)c1ccc(-n2cncn2)nn1`, the cytotoxicity at 10 µM was -1.66%.

As to `CC(=O)N1[C@H](Cn2cncn2)C[C@@H]2CN(Cc3nccs3)CC[C@@H]21`, the cytotoxicity at 10 µM came out at 10%.

Take `Cc1cc(C(=O)N2CC[C@H](OCC3CC3)[C@@H]2Cc2cccnc2)no1`: the cytotoxicity at 10 µM is -6.44%.

`CS(=O)(=O)NC[C@]12COC[C@H]1CN(C(=O)Cc1ccccc1F)C2`: the cytotoxicity at 10 µM is -2.57%.

With `Cc1c(-c2cc(C(F)F)nc3sc(C(N)=O)c(N)c23)cnn1C`, the cytotoxicity at 10 µM was found to be 10.1%.

As for `CN1CCN(C(=O)c2cc(-c3ccco3)cs2)CC1`, the cytotoxicity at 10 µM was 1.63%.

Turning to `CCC(=O)Nc1nnc(CCOc2ccccc2)s1`, the cytotoxicity at 10 µM was determined as 7.16%.

Consider `CC(C)(C)C(=O)N1CCC(c2noc(C3CCC(=O)N3)n2)CC1` (centres undefined), for which the cytotoxicity at 10 µM is -3.06%.

Regarding `Cc1nc(Nc2nccs2)cc(C2CN(C(C)C)C2)n1`, the cytotoxicity at 10 µM was -5.42%.

Take `Cc1ccc2[nH]c(C3CCN(C)CC3)nc2c1`: the cytotoxicity at 10 µM worked out at 6.79%.

Turning to `O=C(NCCO)C1(Cc2ccccc2-c2ccncc2)CCOCC1`, the cytotoxicity at 10 µM amounted to 2.27%.

As to `CCc1nnc(Nc2cccc(C3CCN(C(=O)CNC)CC3)n2)s1`, the cytotoxicity at 10 µM was -31.2%.

With `Cc1nc(Nc2cnccn2)cc(C2CCN(c3ncccn3)C2)n1` (centres undefined), the cytotoxicity at 10 µM is -19.5%.

For the compound `CNc1cc(C2CCCN2Cc2ccc(OCC(=O)O)cc2)ccn1` (centres undefined), the cytotoxicity at 10 µM was -21.9%.

`CC(=O)N1CCN(CC(N)=O)CC(COc2ccccc2)C1` (centres undefined): the cytotoxicity at 10 µM is -28.7%.

On to `COCC(=O)N1CCN(Cc2cc(-c3ccncc3)nn2C)CC1`, for which the cytotoxicity at 10 µM was -4.17%.

Consider `CC(=O)N(C)CC(=O)Nc1cc(C(F)(F)F)c[nH]c1=O`, for which the cytotoxicity at 10 µM worked out at 4.57%.

Take `CN(Cc1ccc(Br)c2cccnc12)S(C)(=O)=O`: the cytotoxicity at 10 µM came out at 2.92%.

In the case of `COc1ccccc1N1CCN(C(=O)c2ccoc2)CC1`, the cytotoxicity at 10 µM turned out to be 11.5%.

Regarding `COc1c(C)cnc(CN2CCn3c(nnc3C3CC3)C2)c1C`, the cytotoxicity at 10 µM is -4.94%.

As for `Cc1cc(F)ccc1N1CCCC(NS(=O)(=O)CCCF)C1=O` (centres undefined), the cytotoxicity at 10 µM was -3.14%.

On to `CN(CC(=O)NCc1cc2ccccc2o1)S(C)(=O)=O`, for which the cytotoxicity at 10 µM is 4.59%.

As to `CC(NC(=O)Nc1cccnc1N1CCCC1)c1ccccn1` (centres undefined), the cytotoxicity at 10 µM was 8.05%.

Take `NC(=O)C1CCN(CCCc2ccc(C(F)(F)F)cc2)CC1`: the cytotoxicity at 10 µM was -0.85%.

As for `O=C(Nc1cc[nH]n1)c1ccc(COCC(F)(F)F)cc1`, the cytotoxicity at 10 µM is -7.46%.

Regarding `CCN(CC)c1ccc(CNC(=O)c2ccccn2)cn1`, the cytotoxicity at 10 µM was 10.8%.

Consider `O=C(c1cnc(NCC2CCCO2)c(Cl)c1)N1CCOCC1` (centres undefined), for which the cytotoxicity at 10 µM amounted to 0.0875%.

With `O=C(NCc1ccccn1)N1CC=C(c2ccccc2)CC1`, the cytotoxicity at 10 µM was determined as 14.9%.

Turning to `Cc1nn(C)cc1C(=O)NCc1cc(N(C)C)nc2ccccc12`, the cytotoxicity at 10 µM was found to be 2.29%.

On to `Cc1noc(CN2CCN(CCS(C)(=O)=O)CC2)n1`, for which the cytotoxicity at 10 µM is -10.1%.

As to `O=C(Nc1ccc(N2CCOCC2)nc1)N1CCc2sccc2C1`, the cytotoxicity at 10 µM is -2.26%.

Consider `c1nc(N2CCCC(Cn3cncn3)C2)c2ccsc2n1` (centres undefined), for which the cytotoxicity at 10 µM is 5.68%.

For the compound `CSC(C)(C)CNC(=O)NCc1cccc(-n2cncn2)c1`, the cytotoxicity at 10 µM is -14.4%.

For `Cc1ccc(OCCNc2cccc(C(=O)N3CCOCC3)c2)cc1`, the cytotoxicity at 10 µM turned out to be 4.14%.

`COC(=O)[C@H](C)NC(=O)Cc1c(C)nc2c(c1C)c(=O)[nH]n2C`: the cytotoxicity at 10 µM is 10.7%.

Take `CN(CC(N)=O)S(=O)(=O)c1ccc(F)cc1F`: the cytotoxicity at 10 µM was 4.26%.

With `Cc1ccc(CNC2CCc3nc(C(C)C)nn3C2)o1` (centres undefined), the cytotoxicity at 10 µM is -1.85%.

For the compound `Cc1cnn(CC2CCCCN2C(=O)c2ccc3c(c2)nnn3C)c1` (centres undefined), the cytotoxicity at 10 µM was -6.36%.

Consider `CCOC(C)c1nc(Cn2cc(C(=O)NC)ccc2=O)cs1` (centres undefined), for which the cytotoxicity at 10 µM was -0.315%.

In the case of `COc1ccc(C)cc1CCNS(C)(=O)=O`, the cytotoxicity at 10 µM is 2.39%.

On to `Cc1oc(-c2ccc(Cl)cc2)nc1C(=O)NC1=NCCS1`, for which the cytotoxicity at 10 µM came out at 4.65%.

As for `CN(Cc1nnc(C2CC2)o1)C(c1ccc(F)cc1)c1cccnc1` (centres undefined), the cytotoxicity at 10 µM was -4.06%.

As for `Cc1ccccc1C(C)(C)CNC(=O)CCSc1nnnn1C`, the cytotoxicity at 10 µM amounted to 6.51%.

`O=C(CNC1CCc2ncnn2C1)N(C1=CCCCC1)C1CC1` (centres undefined): the cytotoxicity at 10 µM is -8.07%.

Consider `Cc1nc(O)ccc1C(=O)NCc1ncoc1C`, for which the cytotoxicity at 10 µM is 5.68%.

`Cc1[nH]ccc1C(=O)NCc1ncoc1C`: the cytotoxicity at 10 µM was -2.45%.

For the compound `CS(=O)(=O)N1CCN(c2cc(N3CCCC3CO)ncn2)CC1` (centres undefined), the cytotoxicity at 10 µM stood at 3.51%.

For `CC(C)(C)c1cnc(CNc2cccc(Cn3cnnc3)c2)o1`, the cytotoxicity at 10 µM came to 2.72%.

Turning to `CCCN(CCc1ccccn1)C(=O)Cn1cnnn1`, the cytotoxicity at 10 µM was found to be 2.52%.

Consider `CC(O)C1CCN(C(=O)CCOc2ccccc2F)CC1` (centres undefined), for which the cytotoxicity at 10 µM was -5.63%.

`CC(C)(C)C(O)CN1CCN(CC(=O)NC(C2CC2)C2CC2)CC1` (centres undefined): the cytotoxicity at 10 µM amounted to 3.51%.

In the case of `CN(C(=O)c1cccnc1OCC(F)F)c1ccc2c(c1)CCO2`, the cytotoxicity at 10 µM was determined as 3.47%.

`Cc1ccc(F)c(NCc2ccc(C(=O)N(C)C)[nH]2)c1`: the cytotoxicity at 10 µM turned out to be 4.96%.

`CCOCCCNC(=O)c1ccccc1S(C)(=O)=O`: the cytotoxicity at 10 µM was -1.58%.

With `O=C(c1ccc[nH]1)N1CCCn2c(nnc2Cn2cccn2)C1`, the cytotoxicity at 10 µM worked out at 8.06%.

With `COCCO[C@H]1CCN(C(=O)c2ccsc2)[C@H]1Cc1cnn(C)c1`, the cytotoxicity at 10 µM is -72.8%.

As to `Cc1nc2c(C)cccc2cc1C(=O)N1CCC2(CCN(C)CC2)C1`, the cytotoxicity at 10 µM was -4.39%.

As to `CCc1nc(C)c([C@H]2CN(C)C[C@@H]2C(=O)NCc2ccccn2)[nH]1`, the cytotoxicity at 10 µM is 2.77%.

As to `Cn1nc(CO)c2c1CCN(c1ncnc3c1CCNC3)C2`, the cytotoxicity at 10 µM was -0.132%.

As to `COc1ccc(C2(C(=O)N3C[C@@H](C(=O)O)[C@H](C(C)C)C3)CC2)cc1`, the cytotoxicity at 10 µM is -8.36%.

`CC(C)Cc1cc(C(=O)NC(C)(C)c2nnc(N)s2)n(C)n1`: the cytotoxicity at 10 µM stood at 0.91%.

Consider `COc1ccc2c(=O)n(CC3CCNC3)ccc2c1OC` (centres undefined), for which the cytotoxicity at 10 µM came to 5.76%.

As for `N#Cc1cccnc1N1CCCC(CO)(Cc2ccccc2F)C1` (centres undefined), the cytotoxicity at 10 µM was 4.01%.

On to `Cc1ncnc(NCCCN2CCCCC2CO)c1C` (centres undefined), for which the cytotoxicity at 10 µM is -2.35%.

Take `CCSCCn1cc(-c2nccs2)nn1`: the cytotoxicity at 10 µM was determined as 0.935%.

`CCN(C)c1ccc(C(=O)NCCCc2ccccn2)cn1`: the cytotoxicity at 10 µM was -43.7%.

Turning to `CN(CCCO)C(=O)c1ccc2c(c1)nc(N1CC[C@H](O)C1)n2C`, the cytotoxicity at 10 µM was -1.46%.

As to `CCN(Cc1ccncc1)C(=O)c1cn(CCCc2ccccc2)nn1`, the cytotoxicity at 10 µM turned out to be 3%.

Consider `OCCO[C@H]1C[C@@H](O)C12CCN(Cc1nc(C(F)(F)F)no1)CC2`, for which the cytotoxicity at 10 µM is 0.145%.

`CSc1nccc(N2CCN(C)C3(CCNC(=O)CC3)C2)n1` (centres undefined): the cytotoxicity at 10 µM was determined as 18.7%.

Regarding `CN(CCCOc1ccccc1)Cc1nc2c(cnn2C)c(=O)[nH]1`, the cytotoxicity at 10 µM is -3.23%.

Consider `Cc1cccc(C)c1OCCNC(=O)CN1CCN(C)CC1C` (centres undefined), for which the cytotoxicity at 10 µM was -6.28%.

In the case of `Cc1ccc(C2CCCN2S(=O)(=O)N(C)CCc2ccccn2)o1` (centres undefined), the cytotoxicity at 10 µM was -5.31%.

For the compound `c1ccc(-c2nc(CNCC3CCCN3c3cccnn3)co2)cc1` (centres undefined), the cytotoxicity at 10 µM was -12.7%.

As for `Cc1cc(CN2CCN(C(=O)NC(C)Cn3cccn3)CC2)no1` (centres undefined), the cytotoxicity at 10 µM was -7.45%.

In the case of `O=C(NCCCn1cncn1)N1CCC(N2CCCCC2)CC1`, the cytotoxicity at 10 µM is -7.01%.

For the compound `Cc1ccccc1OCC(O)CN1CCC(c2ccn[nH]2)CC1` (centres undefined), the cytotoxicity at 10 µM worked out at 0.531%.

`Cc1cnn(CC2CCCCN2Cc2nnsc2Cl)c1` (centres undefined): the cytotoxicity at 10 µM was -2.93%.

On to `Cc1ncc(CN2CCCC(c3cc(C(F)(F)F)[nH]n3)C2)s1` (centres undefined), for which the cytotoxicity at 10 µM is -17.8%.

For the compound `CCN1CCC(CNC(=O)Nc2cc(C)on2)C1` (centres undefined), the cytotoxicity at 10 µM is -7.33%.

For `Cc1cnn(CCNCc2ccc(OCc3cccnc3)cc2)c1`, the cytotoxicity at 10 µM is -12.1%.

As for `Cc1nn(C)c(N(C)C)c1CNCc1cccc(Cn2cncn2)c1`, the cytotoxicity at 10 µM is -7.85%.

Turning to `Cc1cnn(CC(C)NCc2ccncc2)c1` (centres undefined), the cytotoxicity at 10 µM was -2.81%.

On to `O=C1NCC(C(=O)Nc2ncc(Cc3ccccc3F)s2)N1` (centres undefined), for which the cytotoxicity at 10 µM was -1.11%.

Consider `CCOc1ccccc1C(CC(=O)Nc1nc(C)cs1)NC(C)=O` (centres undefined), for which the cytotoxicity at 10 µM is -10.9%.

Consider `CCc1n[nH]c(C2CN(Cc3nnc(C4CC4)n3C)CCO2)n1` (centres undefined), for which the cytotoxicity at 10 µM amounted to 5.25%.

For `COCCC(=O)N1CCn2cc(CN3CCN(C)CC3)nc2C1`, the cytotoxicity at 10 µM is -3.13%.

Take `CN1CCN(Cc2cn3c(n2)CN(Cc2ccc(F)cc2)CC3)CC1`: the cytotoxicity at 10 µM is -113%.

On to `O=S(=O)(C1CC1)N1CCc2ncnc(N3CCCC3)c2CC1`, for which the cytotoxicity at 10 µM was -98.6%.

For the compound `CC(c1ccc(F)cc1F)N1CCN(CCC(=O)O)CC1` (centres undefined), the cytotoxicity at 10 µM was -3.6%.

As to `CNC1CCCN(Cc2noc(C3CC3)n2)C1` (centres undefined), the cytotoxicity at 10 µM stood at 0.95%.

As for `CS(=O)(=O)NCc1ncn2c1CN(Cc1cccs1)CCC2`, the cytotoxicity at 10 µM was -66.8%.

On to `Cc1cnc(C(=O)N2CCCC(c3c(C)c(=O)nc4n3CCC4)C2)cn1` (centres undefined), for which the cytotoxicity at 10 µM was -26.5%.

On to `CCn1cc(C(=O)N2C[C@H]3CC(Oc4ccccc4)C[C@H]3C2)cn1` (some centres undefined), for which the cytotoxicity at 10 µM was found to be 5.75%.
